Experimental data taken from ChEMBL document CHEMBL4219028, “Development of Protein Degradation Inducers of Androgen Receptor by Conjugation of Androgen Receptor Ligands and Inhibitor of Apoptosis Protein Ligands” (J Med Chem, 2018).
Values belong to the compound of their own block, whether it stands above or below them. Active and inactive are the calls of the source. No cut-off for these calls is given here.

What was measured:
[1] = molecular target: T1, Androgen receptor/Baculoviral IAP repeat-containing protein 2 (Homo sapiens, UniProt P10275+Q13490); test: Induction of AR/cIAP1 interaction in human 22Rv1 cells assessed as ubiquitin proteasome system mediated androgen receptor protein degradation at 1 to 3 uM after 6 hrs by Western blot analysis; assay type: cell-based
Method in brief: (§1)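 22Rv1 cells were treated with compound, or with separate ligands (30 μM or 3 μM each), for 6 h. Lysates in SDS buffer (0.1 M Tris pH 8.0, 1% SDS) were normalized by BCA, run on SDS-PAGE and immunoblotted. AR/GAPDH ratio was normalized to vehicle as 100. DC50 is the concentration giving 50% AR reduction; means ± SD, n = 3; t-test against vehicle.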
Target sequence in this assay (Q13490 whole entry, looked up, one chain of several): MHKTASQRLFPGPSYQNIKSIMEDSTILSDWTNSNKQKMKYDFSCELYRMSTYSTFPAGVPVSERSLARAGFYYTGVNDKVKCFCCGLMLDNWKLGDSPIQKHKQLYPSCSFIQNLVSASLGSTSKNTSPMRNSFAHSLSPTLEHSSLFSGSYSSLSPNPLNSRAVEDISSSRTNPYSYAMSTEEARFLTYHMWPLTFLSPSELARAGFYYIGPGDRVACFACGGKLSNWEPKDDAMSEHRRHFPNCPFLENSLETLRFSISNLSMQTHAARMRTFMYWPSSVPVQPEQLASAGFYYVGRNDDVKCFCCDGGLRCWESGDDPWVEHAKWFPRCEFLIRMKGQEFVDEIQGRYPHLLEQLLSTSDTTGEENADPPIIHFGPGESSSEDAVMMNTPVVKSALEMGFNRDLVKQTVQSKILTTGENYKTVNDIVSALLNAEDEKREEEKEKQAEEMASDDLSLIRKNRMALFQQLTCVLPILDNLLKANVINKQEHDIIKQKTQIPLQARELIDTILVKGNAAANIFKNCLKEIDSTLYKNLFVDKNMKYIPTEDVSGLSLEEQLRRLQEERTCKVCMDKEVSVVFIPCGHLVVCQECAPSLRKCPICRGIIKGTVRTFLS

Androgen receptor [2] = molecular target: T2, Androgen receptor (Homo sapiens, UniProt P10275); test: Displacement of [17-alpha-methyl-H-3] mibolerone from wild-type androgen receptor (unknown origin) expressed in human Freestyle293F cells measured after 3 hrs; assay type: cell-based
T2 sequence (P10275 whole entry): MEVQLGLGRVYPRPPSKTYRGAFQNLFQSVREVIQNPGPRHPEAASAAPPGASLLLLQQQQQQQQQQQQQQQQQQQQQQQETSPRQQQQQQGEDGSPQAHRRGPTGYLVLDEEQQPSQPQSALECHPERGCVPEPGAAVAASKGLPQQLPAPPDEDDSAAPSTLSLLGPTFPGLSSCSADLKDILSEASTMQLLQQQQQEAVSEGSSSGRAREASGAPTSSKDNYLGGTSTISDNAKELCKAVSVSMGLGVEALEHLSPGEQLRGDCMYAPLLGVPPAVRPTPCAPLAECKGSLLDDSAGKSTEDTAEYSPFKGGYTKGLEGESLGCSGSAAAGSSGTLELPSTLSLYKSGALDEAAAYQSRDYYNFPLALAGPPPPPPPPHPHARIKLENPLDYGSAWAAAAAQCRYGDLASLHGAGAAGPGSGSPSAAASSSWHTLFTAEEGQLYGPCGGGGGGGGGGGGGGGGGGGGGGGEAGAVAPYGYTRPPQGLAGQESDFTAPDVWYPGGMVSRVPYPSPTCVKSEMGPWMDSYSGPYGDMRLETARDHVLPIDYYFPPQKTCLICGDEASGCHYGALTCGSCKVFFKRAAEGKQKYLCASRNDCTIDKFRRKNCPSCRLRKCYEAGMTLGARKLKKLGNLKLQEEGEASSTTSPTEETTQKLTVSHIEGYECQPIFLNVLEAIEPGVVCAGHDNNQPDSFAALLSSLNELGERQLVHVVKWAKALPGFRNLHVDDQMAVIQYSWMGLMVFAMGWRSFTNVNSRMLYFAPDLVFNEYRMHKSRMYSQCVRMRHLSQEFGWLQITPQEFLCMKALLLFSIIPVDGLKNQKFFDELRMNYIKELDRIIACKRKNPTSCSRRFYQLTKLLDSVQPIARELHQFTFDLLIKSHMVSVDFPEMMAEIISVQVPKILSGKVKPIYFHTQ
Method in brief: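 Wild-type AR was expressed in FreeStyle293F cells (pcDNA3.1, 48 h, 37 °C, 8% CO2). Cells were lysed in TEGM buffer (pH 7.2, molybdate, DTT) by freeze–thaw, and the supernatant from 228,000g spin was used. Lysate was incubated with 3 nM (final) [3H]mibolerone plus compound at 4 °C for 3 h. Bound and free were separated by dextran/charcoal and bound counts gave % inhibition; IC50 from three experiments.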

[3] = molecular target: T1, Androgen receptor/Baculoviral IAP repeat-containing protein 2; test: Induction of AR/cIAP1 interaction in human 22Rv1 cells assessed as ubiquitin proteasome system mediated androgen receptor protein degradation by Western blot analysis
Target sequence in this assay (Q13490 whole entry, one chain of several): as the sequence (Q13490 whole entry, looked up, one chain of several) above

[4] = molecular target: T1, Androgen receptor/Baculoviral IAP repeat-containing protein 2; test: Induction of AR/cIAP1 interaction in human 22Rv1 cells assessed as ubiquitin proteasome system mediated androgen receptor protein degradation after 6 hrs by Western blot analysis; assay type: cell-based; method in brief: as §1
Target sequence in this assay (Q13490 whole entry, looked up, one chain of several): as the sequence (Q13490 whole entry, looked up, one chain of several) above

[5] = molecular target: T1, Androgen receptor/Baculoviral IAP repeat-containing protein 2; test: Induction of AR/cIAP1 interaction in human 22Rv1 cells assessed as ubiquitin proteasome system mediated androgen receptor protein degradation at 30 uM after 6 hrs by Western blot analysis; assay type: cell-based; method in brief: as §1
Target sequence in this assay (Q13490 whole entry, looked up, one chain of several): as the sequence (Q13490 whole entry, looked up, one chain of several) above

[6] = molecular target: T1, Androgen receptor/Baculoviral IAP repeat-containing protein 2; test: Induction of AR/cIAP1 interaction in human 22Rv1 cells assessed as ubiquitin proteasome system mediated androgen receptor protein degradation at 3 uM in presence of 1-benzyl-4-(4-cyanophenyl)-2,5-dimethyl-1H-pyrrole-3-carbonitrile after 6 hrs by Western blot analysis; assay type: cell-based; method in brief: as §1
Target sequence in this assay (Q13490 whole entry, looked up, one chain of several): as the sequence (Q13490 whole entry, looked up, one chain of several) above

Androgen receptor [7] = molecular target: T2, Androgen receptor; test: Binding affinity to androgen receptor (unknown origin)
Method in brief: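 Wild-type AR expressed by transfection of FreeStyle293F cells (48 h shaking at 37 °C), then lysed by freeze-thaw in TEGM buffer (pH 7.2, molybdate, DTT). Cleared lysate incubated with [3H]mibolerone (final 3 nM) plus test compound at 4 °C for 3 h. Bound and free separated by dextran/charcoal, bound counted, and % inhibition calculated. IC50 taken from three separate experiments.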

[8] = molecular target: T1, Androgen receptor/Baculoviral IAP repeat-containing protein 2; test: Induction of AR/cIAP1 interaction in human 22Rv1 cells assessed as ubiquitin proteasome system mediated androgen receptor protein degradation at 3 uM after 6 hrs by Western blot analysis; assay type: cell-based; method in brief: as §1
Target sequence in this assay (Q13490 whole entry, looked up, one chain of several): as the sequence (Q13490 whole entry, looked up, one chain of several) above

[9] = molecular target: T1, Androgen receptor/Baculoviral IAP repeat-containing protein 2; test: Induction of AR/cIAP1 interaction in human 22Rv1 cells assessed as ubiquitin proteasome system mediated androgen receptor protein degradation at 30 uM in presence of methyl (2S)-2-(((2S,3R)-3-amino-2-hydroxy-4-phenylbutanoyl)amino)-4-methylpentanoate after 6 hrs by Western blot analysis; assay type: cell-based; method in brief: as §1
Target sequence in this assay (Q13490 whole entry, looked up, one chain of several): as the sequence (Q13490 whole entry, looked up, one chain of several) above

[10] = molecular target: T1, Androgen receptor/Baculoviral IAP repeat-containing protein 2; test: Induction of AR/cIAP1 interaction in human 22Rv1 cells assessed as ubiquitin proteasome system mediated androgen receptor protein degradation at 3 uM in presence of N-((1S)-1-Cyclohexyl-2-((2S)-2-(4-(3-methoxybenzoyl)-1,3-thiazol-2-yl)pyrrolidin-1-yl)-2-oxoethyl)-N2-methyl-L-alaninamide after 6 hrs by Western blot analysis; assay type: cell-based; method in brief: as §1

Activity [1]: inactive
SMILES: CN[C@@H](C)C(=O)N[C@H](C(=O)N1CCC[C@H]1c1nc(C(=O)c2cccc(OCCOCCOCCOCCOc3ccccc3Cn3c(C)c(C#N)c(-c4ccc(C#N)cc4)c3C)c2)cs1)C1CCCCC1

SMILES: Cc1nn(-c2ccc(C#N)c(C(F)(F)F)c2)c(C)c1Cc1ccc(C(=O)NCCOCCOCCOCCNC(=O)[C@H](CC(C)C)NC(=O)[C@@H](O)[C@H](N)Cc2ccccc2)cc1
IC50 (Androgen receptor [2]): 190 nM | DC50 [3]: 11700 nM

Activity [1]: Active
SMILES: CN[C@@H](C)C(=O)N[C@H](C(=O)N1CCC[C@H]1c1nc(C(=O)c2cccc(OCCOCCOCCOCCCc3ccc(Cn4c(C)c(C#N)c(-c5ccc(C#N)cc5)c4C)cc3)c2)cs1)C1CCCCC1

SMILES: CC(C)C[C@H](NC(=O)[C@@H](O)[C@H](N)Cc1ccccc1)C(=O)NCCOCCOCCOCCNC(=O)c1ccc(S(=O)(=O)CC(C)(O)C(=O)Nc2ccc(C#N)c(C(F)(F)F)c2)cc1 (some centres undefined)
IC50 (Androgen receptor [2]): 1100 nM | DC50 [3]: > 30000 nM

MED [4]: 30 µM | Activity [5]: Active | IC50 (Androgen receptor [2]): 27 nM | DC50 [3]: 21600 nM
SMILES: Cc1c(C#N)c(-c2ccc(C#N)cc2)c(C)n1Cc1ccc(C(=O)NCCOCCOCCOCCNC(=O)[C@H](CC(C)C)NC(=O)[C@@H](O)[C@H](N)Cc2ccccc2)cc1

Activity [1]: inactive
SMILES: CN[C@@H](C)C(=O)N[C@H](C(=O)N1CCC[C@H]1c1nc(C(=O)c2cccc(OCCOc3cccc(OCCOc4ccc(Cn5c(C)c(C#N)c(-c6ccc(C#N)cc6)c5C)cc4)c3)c2)cs1)C1CCCCC1

Activity [1]: Active
SMILES: CN[C@@H](C)C(=O)N[C@H](C(=O)N1CCC[C@H]1c1nc(C(=O)c2cccc(OCCOCCOCCOCC#Cc3ccc(Cn4c(C)c(C#N)c(-c5ccc(C#N)cc5)c4C)cc3)c2)cs1)C1CCCCC1

IC50 (Androgen receptor [2]): 190 nM | DC50 [3]: 20500 nM
SMILES: Cc1nn(-c2ccc(C#N)c(Cl)c2)c(C)c1CCc1ccc(C(=O)NCCOCCOCCOCCNC(=O)[C@H](CC(C)C)NC(=O)[C@@H](O)[C@H](N)Cc2ccccc2)cc1

Activity [1]: Active
SMILES: CN[C@@H](C)C(=O)N[C@H](C(=O)N1CCC[C@H]1c1nc(C(=O)c2cccc(OCCOCCOCCOCCOc3cccc(Cn4c(C)c(C#N)c(-c5ccc(C#N)cc5)c4C)c3)c2)cs1)C1CCCCC1

Activity [6]: inactive
SMILES: CN[C@@H](C)C(=O)N[C@H](C(=O)N1CCC[C@H]1c1nc(C(=O)c2cccc(OC)c2)cs1)C1CCCCC1

Activity [1]: inactive
SMILES: CN[C@@H](C)C(=O)N[C@H](C(=O)N1CCC[C@H]1c1nc(C(=O)c2cccc(OCCOc3ccc(OCCOc4ccc(Cn5c(C)c(C#N)c(-c6ccc(C#N)cc6)c5C)cc4)cc3)c2)cs1)C1CCCCC1

SMILES: Cc1c(C#N)c(-c2ccc(C#N)cc2)c(C)n1Cc1ccc(C(=O)O)cc1
IC50 (Androgen receptor [7]): 1.4 nM

SMILES: Cc1nn(-c2ccc(C#N)c(Cl)c2)c(C)c1CCc1ccc(C(=O)O)cc1
IC50 (Androgen receptor [7]): 53 nM

Activity [8]: Active
SMILES: CN[C@@H](C)C(=O)N[C@H](C(=O)N1CCC[C@H]1c1nc(C(=O)c2cccc(OCCOCCOCCOc3ccc(Cn4c(C)c(C#N)c(-c5ccc(C#N)cc5)c4C)cc3)c2)cs1)C1CCCCC1

IC50 (Androgen receptor [2]): > 10000 nM | DC50 [3]: > 30000 nM
SMILES: Cc1nn(-c2ccc(C#N)cc2Cl)c(C)c1Cc1ccc(C(=O)NCCOCCOCCOCCNC(=O)[C@H](CC(C)C)NC(=O)[C@@H](O)[C@H](N)Cc2ccccc2)cc1

Activity [9]: inactive | Activity [10]: inactive
SMILES: Cc1c(C#N)c(-c2ccc(C#N)cc2)c(C)n1Cc1ccccc1

MED [4]: 3 µM | Activity [1]: Active
SMILES: CN[C@@H](C)C(=O)N[C@H](C(=O)N1CCC[C@H]1c1nc(C(=O)c2cccc(OCCOCCOCCNC(=O)c3ccc(Cn4c(C)c(C#N)c(-c5ccc(C#N)cc5)c4C)cc3)c2)cs1)C1CCCCC1

MED [4]: 20 µM
SMILES: CN[C@@H](C)C(=O)N[C@H](C(=O)N1CCC[C@H]1C(=O)N[C@H](C(=O)NCCOCCOCCOCCNC(=O)c1ccc(Cn2c(C)c(C#N)c(-c3ccc(C#N)cc3)c2C)cc1)C(c1ccccc1)c1ccccc1)C1CCCCC1

Activity [1]: inactive
SMILES: CN[C@@H](C)C(=O)N[C@H](C(=O)N1CCC[C@H]1c1nc(C(=O)c2cccc(OCCOc3ccccc3OCCOc3ccc(Cn4c(C)c(C#N)c(-c5ccc(C#N)cc5)c4C)cc3)c2)cs1)C1CCCCC1

Activity [8]: Active
SMILES: CN[C@@H](C)C(=O)N[C@H](C(=O)N1CCC[C@H]1c1nc(C(=O)c2cccc(OCCOCCOCCOCCOCCOc3ccc(Cn4c(C)c(C#N)c(-c5ccc(C#N)cc5)c4C)cc3)c2)cs1)C1CCCCC1
